Source: publication PMC4697833 (Bioorganic & medicinal chemistry, 2015)
Where two headings read alike, the source gives them in different places. Blank lines part the entries; values can stand above or below the compound they belong to.

Assays:
Measured LogD7.4 = assay type: physicochemical; settings: pH 7.4
Method in brief: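 LogD at pH 7.4 was determined experimentally by liquid-liquid distribution chromatography, run by a contract analytical lab. Each value is the average of two measurements. The assay's measurable range is 1–5 log units.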

TEX cells [1] = assay: Methylcellulose clonal growth assay with TEX cells; assay type: cell-based, human; settings: 11 d growth on methylcellulose
Method in brief: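 TEX cells were suspended in methylcellulose medium with penicillin (100 I.U./mL) and streptomycin (100 µg/mL) at a final 1.2 × 10⁴ cells/mL, i.e. 6,000 cells/well. Test compound, diluted in TEX medium, or DMSO (0.05%, control) was added. Cells were plated as technical triplicates and grown 11 d at 37 °C, 5% CO₂. Two people counted colonies independently at 10X. Values are the mean of 3 biological replicates ± S.D., with unpaired t-tests against DMSO.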

[2] = system: murine AML cell line B117P; assay: Murine cytotoxicity assay, B117P; assay type: cell-based; settings: read-out: Growth inhibitory activity (IC50) B117P
Method in brief: (§1)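 Murine AML lines were used: B117P and B140P from BXH-2 mice, which develop leukemia from an endogenous murine leukemia virus, and their counterparts B117H and B140H. Cells per well were 25,000 (B117P), 28,000 (B117H), 36,000 (B140P) and 44,000 (B140H) in 96-well format. IC50 values are mean ± S.D. from biological triplicate.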

[3] = system: U-87 MG (glioblastoma multiforme); assay: Alamar blue cytotoxicity assay, U-87 MG; assay type: cell-based, human; settings: read-out: Growth inhibitory activity (IC50) U-87 MG
[4] = system: MCF-7 (breast adenocarcinoma); assay: Alamar blue cytotoxicity assay, MCF-7; assay type: cell-based, human
Method in brief: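 MCF-7 cells were grown in MEM with 10% FBS, bovine insulin 0.01 mg/mL, penicillin and streptomycin at 37 °C in 5% CO₂. They were detached with trypsin-EDTA or TrypLE and seeded at 5,000 cells/well 24 h before dosing. Readout was Alamar blue reduction. IC50 is mean ± S.D. from n ≥ 3 biological replicates.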

[5] = system: CCRF-CEM (acute lymphoblastic leukemia); assay: Alamar blue cytotoxicity assay, CCRF-CEM; assay type: cell-based, human; settings: read-out: Growth inhibitory activity (IC50) CCRF-CEM
Method in brief: (§2)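 Suspension cells (CCRF-CEM; TEX in IMDM with L-glutamine, 15% FBS, SCF 20 ng/mL, IL-3 2 ng/mL, penicillin/streptomycin) were seeded at 10,000 cells/well 24 h before compound addition. Cultures were kept at 37 °C in humidified 5% CO₂. Viability was read with Alamar blue. IC50 is mean ± S.D. of n ≥ 3 biological replicates.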

[6] = system: murine AML cell line B117H (cytarabine-resistant); assay: Murine cytotoxicity assay, B117H; assay type: cell-based; settings: read-out: Growth inhibitory activity (IC50) B117H
Method in brief: as §1

[7] = system: HL-60 (acute promyelocytic leukemia); assay: Alamar blue cytotoxicity assay, HL-60; assay type: cell-based, human
[8] = system: murine AML cell line B140H (cytarabine-resistant); assay: Murine cytotoxicity assay, B140H; assay type: cell-based; settings: read-out: Growth inhibitory activity (IC50) B140H
Method in brief: as §1

CD34+CD38− TEX cells = assay: Flow cytometry viability of CD34+CD38− TEX cells; assay type: cell-based; settings: Homo sapiens, 12 h; for viability at 25 µM: read-out: cell viability of CD34+CD38− TEX cells
Method in brief: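 TEX cells at 1 × 10⁶ cells/mL were dosed for 12 h at 37 °C, 20% O₂, 5% CO₂ (final DMSO 0.03% v/v). Test compound was given at 25, 15 or 2.5 µM; the doxorubicin reference at 2.5, 0.5 or 0.05 µM. Cells were stained for CD34/CD38 (10 min, 4 °C), then Annexin V-FITC/7-AAD (10 min, RT, dark). Over 5 × 10⁴ events were collected. Viable cells were double-negative. Values are mean ± S.D. of 3–5 biological replicates; unpaired t-test versus untreated.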

TEX cells [9] = assay: Alamar blue cytotoxicity assay, TEX; assay type: cell-based, human; settings: read-out: Growth inhibitory activity (IC50) TEX
Method in brief: as §2

[10] = system: murine AML cell line B140P; assay: Murine cytotoxicity assay, B140P; assay type: cell-based; settings: read-out: Growth inhibitory activity (IC50) B140P
Method in brief: as §1

TEX cells [11] = assay: Intracellular ROS induction; assay type: cell-based, human; settings: 30 min
Method in brief: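 TEX cells were seeded at 5 × 10⁵ cells/mL and incubated overnight at 37 °C, 5% CO₂. They were then exposed to test compound at 25 or 100 µM, with H₂O₂ 100 µM as positive control. CellROX Green (5 µM final) was added at once, followed by 30 min at 37 °C. Cells were washed twice in FACS buffer and 5 × 10⁴ events recorded. Median fluorescence was normalized to untreated control. Runs were in quadruplicate (H₂O₂ triplicate); mean ± S.D.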

[12] = system: GBM6 (glioblastoma multiforme); assay: Alamar blue cytotoxicity assay, GBM6; assay type: cell-based, human
[13] = system: total bone marrow cell population; assay: Flow cytometry viability of total bone marrow cells; assay type: cell-based, human
Method in brief: (§3)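 Cells were plated at 1 × 10⁶ cells/mL with test compound (25 µM) or doxorubicin (0.5 µM) for 12 h (final DMSO 0.03%). Staining was CD34/CD38, then Annexin V/7-AAD, with over 5 × 10⁴ events. Viability is the unstained fraction, mean ± S.D. of n ≥ 3; unpaired t-tests.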

DU-145 (prostate cancer) = assay: Alamar blue cytotoxicity assay, DU-145; assay type: cell-based, human
[14] = system: NCI/ADR-RES (ovarian cancer; adriamycin-resistant); settings: read-out: IC50 NCI/ADR-RES, previously reported; cited from earlier work
CD34+CD38− BM cells = assay: Flow cytometry viability of CD34+CD38− bone marrow cells; assay type: cell-based, human; settings: 0.5 µM, 12 hr
Method in brief: as §3

[15] = system: NCI/ADR-RES (ovarian cancer; adriamycin-resistant); assay: Alamar blue cytotoxicity assay, NCI/ADR-RES; assay type: cell-based, human; settings: read-out: Growth inhibitory activity (IC50) NCI/ADR-RES; mean ± S.D.
Method in brief: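 Adherent NCI/ADR-RES cells were seeded at 5,000 cells/well 24 h prior to compound treatment and kept at 37 °C, 5% CO₂. Growth was measured by Alamar blue. IC50 values are mean ± S.D. over n ≥ 3 biological replicates.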

[16] = 15 µM, N.D. = clonal growth not detected
[17] = Homo sapiens, MCF7, read-out: Growth inhibitory activity (IC50) MCF-7
[18] = Homo sapiens, HL-60, read-out: Growth inhibitory activity (IC50) HL-60
[19] = Homo sapiens, GBM6, read-out: Growth inhibitory activity (IC50) GBM6
[20] = Homo sapiens, DU-145, read-out: Growth inhibitory activity (IC50) DU-145

chromatographic logD (Measured LogD7.4): 2.9
Compound: C=C1C(=O)O[C@@H]2/C=C(\C)CC/C=C(\C)CC[C@@H]12 [CTL, Costunolide]
Colonies (mean number ± S.D.) (TEX cells [1]; 2.5 µM): 6.9 ± 3.6
Colonies (mean number ± S.D.) (TEX cells [1]; [16]): 5.6 ± 4.7
IC50 ([2]; Mus musculus): 3.5 ± 0.4 µM
IC50 ([3]; Homo sapiens, U-87 MG): 9.6 ± 0.8 µM
IC50 [4, 17]: 17.5 ± 3.7 µM
IC50 ([5]; Homo sapiens, CCRF-CEM): 2.3 ± 0.2 µM
IC50 ([6]; Mus musculus): 4.8 ± 0.7 µM
IC50 [7, 18]: 13 ± 0.2 µM
IC50 ([8]; Mus musculus): 2.8 ± 0.7 µM
viability at 25 µM (CD34+CD38− TEX cells): 1 to 10%
IC50 (TEX cells [9]; Homo sapiens, 48 h): 4.9 ± 0.4 µM
IC50 ([10]; Mus musculus): 3.6 ± 1.2 µM
induction of intracellular ROS (MFI normalized to untreated control) (TEX cells [11]; 100 µM): 2.2 fold
IC50 [12, 19]: 7 ± 1.8 µM
reduction in total BM viability ([13]; 25 µM, 12 h): 22–26%
IC50 (DU-145 (prostate cancer); [20]): 7.7 ± 2.8 µM

Compound: COc1cccc2c1C(=O)c1c(O)c3c(c(O)c1C2=O)C[C@@](O)(C(=O)CO)C[C@@H]3O[C@H]1C[C@H](N)[C@H](O)[C@H](C)O1 [DOX, Doxorubicin]
IC50 [14]: > 500 µM
Colonies (mean number ± S.D.) (TEX cells [1]; 0.1 µM): 0.7 ± 1.3
reduction in the primitive CD34+CD38− BM population viability (CD34+CD38− BM cells): 85%
viability at 0.5 µM (CD34+CD38− TEX cells; read-out: viability of CD34+CD38− TEX cells): 6%
reduction in total BM viability ([13]; 0.5 µM, 12 hr): 56%

chromatographic logD (Measured LogD7.4): 2.18
Compound: C=C1C(=O)O[C@H]2[C@H]1CCC(C)=C1CC[C@@](C)(O)[C@@H]12 [Compound 1, Micheliolide]
Colonies (mean number ± S.D.) (TEX cells [1]; 2.5 µM): 4.2 ± 2.5
IC50 ([2]; Mus musculus): 6.4 ± 1 µM
IC50 ([3]; Homo sapiens, U-87 MG): 17.8 ± 5 µM
IC50 [4, 17]: 9.6 ± 1 µM
IC50 ([5]; Homo sapiens, CCRF-CEM): 2.7 ± 1.1 µM
IC50 ([6]; Mus musculus): 8.8 ± 1.7 µM
IC50 [7, 18]: 9.2 ± 2.2 µM
IC50 ([8]; Mus musculus): 9.3 ± 1.5 µM
viability at 25 µM (CD34+CD38− TEX cells): 1 to 10%
IC50 (TEX cells [9]; Homo sapiens, 48 h): 2.7 ± 0.4 µM
IC50 ([10]; Mus musculus): 10 ± 0.4 µM
induction of intracellular ROS (MFI normalized to untreated control) (TEX cells [11]; 25 µM): 1.7 fold
induction of intracellular ROS (MFI normalized to untreated control) (TEX cells [11]; 100 µM): 2.9 fold
IC50 [12, 19]: 8.5 ± 0.7 µM
reduction in total BM viability ([13]; 25 µM, 12 h): 22–26%
IC50 (DU-145 (prostate cancer); [20]): 14.8 ± 4 µM

Compound: C=C1C(=O)O[C@@H]2[C@H]3O[C@]3(C)CC/C=C(\CO)CC[C@@H]12 [MelB, Melampomagnolide B]
Colonies (mean number ± S.D.) (TEX cells [1]; 2.5 µM): 5.3 ± 1.6
Colonies (mean number ± S.D.) (TEX cells [1]; [16]): 0.1 ± 0.3
IC50 ([2]; mean ± S.D.): 2.1 ± 0.8 µM
IC50 ([3]; mean ± S.D.): 16.3 ± 6.8 µM
IC50 ([4]; read-out: Growth inhibitory activity (IC50) MCF-7, mean ± S.D.): 9.5 ± 1.9 µM
IC50 ([5]; mean ± S.D.): 5.5 ± 1.2 µM
IC50 [15]: 15 ± 4.9 µM
IC50 ([6]; mean ± S.D.): 2.5 ± 1 µM
IC50 ([7]; read-out: Growth inhibitory activity (IC50) HL-60, mean ± S.D.): 7.5 ± 3 µM
IC50 ([8]; mean ± S.D.): 2.2 ± 0.7 µM
IC50 (TEX cells [9]; 48 hr treatment, mean ± S.D.): 6.8 ± 2.3 µM
IC50 ([10]; mean ± S.D.): 2.9 ± 1 µM
induction of intracellular ROS (MFI normalized to untreated control) (TEX cells [11]; 25 µM): No observable induction of ROS
induction of intracellular ROS (MFI normalized to untreated control) (TEX cells [11]; 100 µM): No observable induction of ROS
IC50 ([12]; read-out: Growth inhibitory activity (IC50) GBM6, mean ± S.D.): 4.5 ± 1.9 µM
reduction in total BM viability ([13]; 25 µM, 12 h): 22–26%
IC50 (DU-145 (prostate cancer); read-out: Growth inhibitory activity (IC50) DU-145, mean ± S.D.): 14.3 ± 5.9 µM

Compound: OO [hydrogen peroxide]
induction of intracellular ROS (MFI normalized to untreated control) (TEX cells [11]; 100 µM): 3.1 fold
